Results: ChEMBL document CHEMBL4024789, “Neutral Porphyrin Derivative Exerts Anticancer Activity by Targeting Cellular Topoisomerase I (Top1) and Promotes Apoptotic Cell Death without Stabilizing Top1-DNA Cleavage Complexes” (J Med Chem, 2018)
pEC50, pIC50: −log10 of the molar value. Activity calls are given as the source filed them. The calls are words filed in the database; no cut-off is given here.

How the values were obtained:
Bacteria = test: Induction of relaxed pBluescript SK(+) DNA intercalation (unknown origin) assessed as negative supercoiling at 50 to 300 uM after 15 mins by agarose gel electrophoresis method
Procedure, shortened: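 Top1 unwinding assay: relaxed DNA made by reacting excess Top1 with supercoiled pBS (SK+) plasmid (50 fmol), then incubated with compound at 50, 100 or 300 μM; m-AMSA and etoposide as reference intercalator/non-intercalator. Topoisomers resolved on agarose gel.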

[1] = biological target: T1, DNA topoisomerase 1 (Homo sapiens) (UniProt P11387); test: Ratio of EC50 for recombinant human topoisomerase-1 expressed in baculovirus infected sf9 cells simultaneously incubated with substrate to EC50 for recombinant human topoisomerase-1 expressed in baculovirus infected sf9 cells preincubated for 5 mins followed by substrate addition
T1 sequence (whole entry): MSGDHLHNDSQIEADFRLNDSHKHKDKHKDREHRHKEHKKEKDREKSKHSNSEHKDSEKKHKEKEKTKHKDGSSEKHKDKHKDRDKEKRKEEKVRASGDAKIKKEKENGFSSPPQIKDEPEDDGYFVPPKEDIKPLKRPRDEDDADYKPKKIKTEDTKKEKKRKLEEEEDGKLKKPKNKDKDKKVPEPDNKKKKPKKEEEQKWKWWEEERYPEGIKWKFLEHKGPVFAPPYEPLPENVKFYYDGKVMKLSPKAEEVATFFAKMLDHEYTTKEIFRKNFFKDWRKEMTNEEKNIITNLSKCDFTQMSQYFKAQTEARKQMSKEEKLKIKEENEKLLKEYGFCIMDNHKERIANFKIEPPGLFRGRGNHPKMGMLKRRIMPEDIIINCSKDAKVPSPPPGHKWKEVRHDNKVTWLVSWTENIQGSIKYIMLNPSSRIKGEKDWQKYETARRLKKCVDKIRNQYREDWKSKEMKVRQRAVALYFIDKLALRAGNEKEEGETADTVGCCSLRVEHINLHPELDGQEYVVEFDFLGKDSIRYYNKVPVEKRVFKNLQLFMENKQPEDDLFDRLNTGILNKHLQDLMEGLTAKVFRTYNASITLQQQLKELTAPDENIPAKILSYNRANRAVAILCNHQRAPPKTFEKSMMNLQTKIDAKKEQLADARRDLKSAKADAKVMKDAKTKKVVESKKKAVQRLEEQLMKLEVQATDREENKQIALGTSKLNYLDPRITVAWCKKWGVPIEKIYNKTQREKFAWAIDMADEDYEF
Procedure, shortened: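 Recombinant human Top1 purified from baculovirus-infected Sf-9 cells; 30 fmol enzyme with 90 fmol supercoiled pBS (SK+) DNA (3:1 molar ratio) in relaxation buffer. Compound either preincubated with enzyme 5 min before DNA, or added simultaneously; then 37 °C, 15 min. Relaxation on 1% agarose; % inhibition quantified, EC50 from three experiments (mean ± SD).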

MCF7 [2] = test: Induction of ROS accumulation in human MCF7 cells at 10 uM by CM-H2DCFDA dye based spectrofluorometric method; assay type: functional, cell-based; conditions: TDE = time-dependent effect
Procedure, shortened: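 MCF7 cells treated with 10 μM for the indicated times, with 0.2% DMSO as vehicle control, or pretreated with NAC (10 mM) for 30 min. ROS read as DCF fluorescence from CM-H2DCFDA. Mean ± SD of three independent experiments.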

[3] = biological target: T1, DNA topoisomerase 1 (Homo sapiens); test: Inhibition of topoisomerase-1- genomic DNA cleavage complex in human MCF7 cells at 20 uM after 12 hrs by ICE assay; assay type: cell-based
Procedure, shortened: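 ICE bioassay in MCF7 cells. Treatment was CPT (10 μM) or compound (20 μM) for 12 h, or CPT for 6 h then compound for a further 6 h. Genomic DNA (0.5–4 μg) probed with anti-Top1 antibody. Quantified with n = 3, ± SEM, t test.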

MCF7 [4] = test: Cytotoxicity against human MCF7 cells assessed as reduction in cell viability by MTT assay; assay type: functional, cell-based
Procedure, shortened: (§1)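 Survival of each cell line measured across a range of compound concentrations. Percent inhibition of viability at each concentration calculated against untreated control and IC50 estimated. MEFs were TDP1+/+ and TDP1–/– primary cells. Mean ± SD of at least three experiments in duplicate.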

[5] = biological target: T1, DNA topoisomerase 1 (Homo sapiens); test: Inhibition of CPT-induced recombinant human topoisomerase1-[…] cleavage complex at 10 to 50 uM after 30 mins using topoisomerase1 expressed in baculovirus infected sf9 cells by […]
[6] = biological target: T1, DNA topoisomerase 1 (Homo sapiens); test: Inhibition of recombinant human topoisomerase1-[32P]-labeled 25-mer duplex oligonucleotide cleavage complex formation at 10 to 50 uM after 30 mins using topoisomerase1 expressed in baculovirus infected sf9 cells by […]
MCF7 [7] = test: Induction of PARP cleavage in human MCF7 cells at 10 uM up to 12 hrs by Western blot method; assay type: functional, cell-based
Procedure, shortened: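 MCF7 cells treated with 10 μM for the indicated times. Full-length and cleaved PARP1 detected by Western blot of whole-cell extracts using rabbit polyclonal PARP1 antibody.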

MEF = test: Cytotoxicity against TDP1-/- MEF assessed as reduction in cell viability by MTT assay; assay type: cell-based; conditions: Mus musculus; procedure, shortened: as §1
[8] = biological target: T1, DNA topoisomerase 1 (Homo sapiens); test: Binding affinity to recombinant human topoisomerase-1 expressed in baculovirus infected sf9 cells assessed as intrinsic tryptophan fluorescence quenching up to 1.25 uM by Job's plot analysis
Procedure, shortened: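 Job plot by continuous variation: Top1 (from Sf-9 cells infected with recombinant baculovirus) and compound varied to a combined final 1.25 μM. Tryptophan fluorescence quenching read at 350 nm with excitation at 295 nm. Mean ± SD of three independent experiments.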

DNA topoisomerase 1 = biological target: T2, DNA topoisomerase 1 (Homo sapiens, UniProt P11387); test: Inhibition of recombinant human topoisomerase-1 expressed in baculovirus infected sf9 cells using supercoiled pBS SK(+) DNA as substrate after 15 mins by ethidium bromide staining based agarose gel electrophoresis method
T2 sequence (P11387 whole entry): T1 sequence (whole entry)
Procedure, shortened: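 Relaxation assay: 90 fmol supercoiled pBS (SK+) DNA with 30 fmol recombinant Top1 (Sf-9/baculovirus). Compound either preincubated with Top1 for 5 min before DNA addition, or added simultaneously with DNA; then 37 °C for 15 min. Vehicle 2% DMSO. Read on 1% agarose gel. EC50 from mean ± SD of three experiments.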

Activity (Bacteria): inactive
Ratio EC50 [1]: 4 to 5
inhibition [3]: Active
inhibition [5]: Active
inhibition [6]: Active
Activity [8]: Active
pEC50 (DNA topoisomerase 1): 5.83
Structure (SMILES): CN(C)c1ccc(-c2c3nc(c(-c4ccc(N(C)C)cc4)c4ccc([nH]4)c(-c4ccc(C(=O)O)cc4)c4nc(c(-c5ccc(C(=O)O)cc5)c5ccc2[nH]5)C=C4)C=C3)cc1
Activity (MCF7 [2]): Tde
pIC50 (MCF7 [4]): 5.66
Activity (MCF7 [7]): Active
pIC50 (MEF): < 5.00
